# Source: ChEMBL document CHEMBL5653629, “Novel Class of Potent and Cellularly Active Inhibitors Devalidates MTH1 as Broad-Spectrum Cancer Target” (ACS Chem Biol, 2017)
# pEC50: −log10 of the molar value. The source made the active and inactive calls. No cut-off for these calls is given here.
# Legend:
# U2OS [1] = experiment: Upregulation of nuclear 8-oxo-dG level in human U2OS cells at 1 to 2 uM incubated for 72 hrs by high content analysis; assay type: functional, cell-based; details: dose 1-2 µM
# Procedure, shortened: (§1)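 U2OS cells were immunostained for 8-oxo-dG and DNA, then imaged by high content analysis. Average nuclear 8-oxo-dG intensity and average nuclear count were measured together.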
# U2OS [2] = experiment: Upregulation of nuclear 8-oxo-dG level in human U2OS cells at 100 to 300 nM incubated for 72 hrs by high content analysis; assay type: functional, cell-based; details: dose 100-300 nM; procedure, shortened: as §1
# U2OS [3] = experiment: Upregulation of nuclear 8-oxo-dG level in human U2OS cells at 2 to 10 uM incubated for 72 hrs by high content analysis; assay type: functional, cell-based; details: dose 2-10 µM; procedure, shortened: as §1
# U2OS [4] = experiment: Cytotoxicity against human U2OS cells assessed as reduction in cell viability by measuring nuclei count at 30 uM incubated for 72 hrs by high content analysis; assay type: functional, cell-based; procedure, shortened: as §1
# [5] = Toxicity in NMRI nude mouse assessed as body weight loss upto 250 mg/kg, po qd for 7 days; assay type: organism-based; details: in vivo, 168 h, time 7 day
# Procedure, shortened: (§2)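 Female NMRI nude mice received oral doses in PEG/water (80:20), escalated step-wise from 25 to 250 mg/kg over 7 days. Body weight, overt toxicity and mortality were monitored, and observation was extended a further 7 days to catch latent toxicity.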
# [6] = Cytotoxicity against HMEC cells assessed as cell growth inhibition incubated for 144 hrs by alamarblue staining based assay; assay type: toxicity; details: human
# [7] = Metabolic stability in Han Wistar rat hepatocytes using well-stirred liver model assessed as maximum bioavailability at 1 uM measured for 2 to 90 mins by LC-MS/MS analysis; assay type: ADME, Hepatocyte; details: time 2-90 min, route po, read-out: Fmax
# HeLa [8] = experiment: Upregulation of OGG1 protein level in human HeLa cells at 1 uM by Western blot analysis; assay type: functional, cell-based
# Procedure, shortened: (§3)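 HeLa cells were treated and probed by Western blot for MTH2, OGG1, MUTYH and MTH1. HSP90 served as loading control.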
# NCI-H358 [9] = experiment: Induction of DNA double strand breaks in human NCI-H358 cells assessed as increase in gamma-H2AX expression at 12.4 uM incubated for 72 hrs by high content analysis; assay type: functional, cell-based
# Procedure, shortened: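 NCI-H358 cells were immunostained for γH2AX and DNA and analysed by high content imaging. The highest concentration tested was 12.4 µM, and EC50 was taken for DSB induction.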
# HeLa [10] = experiment: Upregulation of MUTYH protein level in human HeLa cells at 1 uM by Western blot analysis; assay type: functional, cell-based; procedure, shortened: as §3
# [11] = Distribution coefficient, logD of compound at pH 7.5 by HPLC analysis; assay type: physicochemical; details: octanol/water
# [12] = Protein binding in mouse plasma assessed as free fraction; assay type: ADME, cell-free
# [13] = Aqueous solubility of compound in pH 6.5; assay type: physicochemical; details: buffer
# [14] = Toxicity in NMRI nude mouse assessed as drug tolerability at 25 to 250 mg/kg, po qd for 7 days; assay type: organism-based; details: in vivo, 168 h, dose 25-250 mg/kg, time 7 day; procedure, shortened: as §2
# U2OS [15] = experiment: Effect on nuclear 8-oxo-dG level in human U2OS cells at 10 to 30 uM incubated for 72 hrs in presence of LCS1 by high content analysis; assay type: functional, cell-based; details: dose 10-30 µM
# CT26 [16] = experiment: Antitumor activity against mouse CT26 cells xenografted in NMRI nude mouse assessed as reduction in tumor volume at 100 mg/kg, po measured for 12 days; assay type: functional, organism-based; details: time 12.0 day
# CT26 [17] = experiment: Additive antitumor activity against mouse CT26 cells xenografted in NMRI nude mouse assessed as reduction in tumor growth at 100 mg/kg, po along with radiation treatment measured for 12 days; assay type: functional, organism-based; details: time 12.0 day
# [18] = Metabolic stability in human liver microsomes assessed as clearance at 1 uM measured for 2 to 60 mins by LC-MS/MS analysis; assay type: ADME, Microsome; details: time 2-60 min
# NCI-H460 [19] = experiment: Antitumor activity against human NCI-H460 cells xenografted in NMRI nude mouse assessed as reduction in tumor volume at 100 mg/kg, po measured for 10 days; details: time 10.0 day
# [20] = Apparent permeability across apical to basolateral side in human Caco-2 cells at 2 uM incubated for 2 hrs by LC/MS/MS analysis; assay type: ADME, cell-based
# MCF7 [21] = experiment: Inhibition of colony formation of human MCF7 cells at 0.1 to 10 uM measured after 15 days by soft agar assay; assay type: functional, cell-based; details: dose 0.1-10 µM, time 15.0 day
# CT26 [22] = experiment: Antitumor activity against mouse CT26 cells xenografted in NMRI nude mouse assessed as reduction in tumor weight at 100 mg/kg, po measured for 12 days; assay type: functional, organism-based; details: time 12.0 day
# HeLa [23] = experiment: Upregulation of OGG1 mRNA level in human HeLa cells at 1 uM incubated for 6 days by qPCR analysis; assay type: functional, cell-based; details: time 6.0 day
# HeLa [24] = experiment: Upregulation of MUTYH mRNA level in human HeLa cells at 1 uM incubated for 6 days by qPCR analysis; assay type: functional, cell-based; details: time 6.0 day
# U2OS [25] = experiment: Effect on nuclear 8-oxo-dG level in human U2OS cells at 10 to 30 uM incubated for 72 hrs by high content analysis; assay type: functional, cell-based; details: dose 10-30 µM; procedure, shortened: as §1
# NCI-H460 [26] = experiment: Antitumor activity against human NCI-H460 cells xenografted in NMRI nude mouse assessed as reduction in tumor weight at 100 mg/kg, po measured for 10 days; details: time 10.0 day
# [27] = Metabolic stability in human liver microsomes assessed as maximum bioavailability at 1 uM measured for 2 to 60 mins by LC-MS/MS analysis; assay type: ADME, Microsome; details: time 2-60 min, read-out: Fmax
# [28] = Metabolic stability in Han Wistar rat hepatocytes using well-stirred liver model assessed as clearance at 1 uM measured for 2 to 90 mins by LC-MS/MS analysis; assay type: ADME, cell-based, Hepatocyte; details: time 2-90 min
# NCI-H358 [29] = experiment: cells; details: Homo sapiens, NCI-H358, 144 h
# NCI-H358 [30] = experiment: Induction of DNA double strand breaks in human NCI-H358 cells assessed as increase in gamma-H2AX expression at 0.005 to 12 micromol/L incubated for 72 hrs by high content analysis; details: NCI-H358, 72 h
# MDA-MB-231 = experiment: cells; details: Homo sapiens, MDA-MB-231, 144 h
# U2OS [31] = experiment: cells; details: Homo sapiens, 144 h
# SW480 = experiment: cells; details: Homo sapiens, SW480, 144 h
# HeLa [32] = experiment: cells; details: Homo sapiens, 144 h
# A549 = experiment: cells; details: Homo sapiens, A549, 144 h
# NCI-H460 [33] = experiment: cells; details: Homo sapiens, NCI-H460, 144 h
# MCF7 [34] = experiment: cells; details: Homo sapiens, MCF7, 144 h
SMILES,Activity (U2OS [4]),GI50 at 144 h [6] [µM],Fh at 1 µM [7] [%],Activity (HeLa [8]),Activity (HeLa [10]),logD [11],fraction unbound [12],solubility [13] [µg/mL],CLH [18] [mL/min/kg],"Papp A→B at 2 h, 2 µM [20] [×10⁻⁶ cm/s]",Activity (HeLa [23]),Activity (HeLa [24]),Fh at 1 µM [27] [%],CLhep predicted at 1 µM [28] [mL/min/kg],other results
CC(C)(C)c1cnc(CSc2cnc(NC(=O)C3CCNCC3)s2)o1,–,–,–,–,–,–,–,–,–,–,–,–,–,–,Activity (U2OS [1]): Active
CC[C@@H]1C(=O)N(C)c2cnc(Nc3ccc(C(=O)N[C@H]4CC[C@H](N5CCN(CC6CC6)CC5)CC4)cc3OC)nc2N1C(C)C,–,–,–,–,–,–,–,–,–,–,–,–,–,–,Activity (U2OS [2]): Active
Cc1cc(Nc2cc(N3CCN(C)CC3)nc(Sc3ccc(NC(=O)C4CC4)cc3)n2)n[nH]1,–,–,–,–,–,–,–,–,–,–,–,–,–,–,Activity (U2OS [3]): Active
Cc1cccc(-n2ncc(Cl)c(Cl)c2=O)c1,Active,–,–,–,–,–,–,–,–,–,–,–,–,–,–
CCNC(=O)c1cc2c(N3CCOC[C@@H]3C)ccnc2[nH]1,–,> 30,87,inactive,inactive,1.6,0.48,288,4.83,14.8,inactive,inactive,78,9,Activity [5]: < 10%; Activity (NCI-H358 [9]): inactive; Activity [14]: Non-Toxic; Activity (U2OS [15]): inactive; Activity (CT26 [16]): inactive; Activity (CT26 [17]): inactive; Activity (NCI-H460 [19]): inactive; inhibition (MCF7 [21]): inactive; Activity (CT26 [22]): inactive; Activity (U2OS [25]): inactive; Activity (NCI-H460 [26]): inactive
Nc1nc(NC2CC2)cc(-c2cccc(Cl)c2Cl)n1,Active,3.2,54,inactive,inactive,2.5,0.04,38,10.7,30.7,inactive,inactive,51,32,GI50 (NCI-H358 [29]): 4.9 µM; pEC50 (NCI-H358 [30]): 5.51; GI50 (MDA-MB-231): 6.3 µM; GI50 (U2OS [31]): 2.6 µM; GI50 (SW480): 5.3 µM; GI50 (HeLa [32]): 4.2 µM; GI50 (A549): 4 µM; GI50 (NCI-H460 [33]): 7.1 µM; GI50 (MCF7 [34]): 3.5 µM
